# Compound activity as filed in PubChem.
# In the library only some 2.9% were active in any assay of this set; here they are far more common.
# A3A deaminase – inhibitors of human APOBEC3A DNA deaminase; recombinant A3A, FAM/TAMRA ssDNA deamination fluorescence; inhibition, % at 20 µM; P31941; 0.41% of 330,000 active;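 active = at least 40% inhibition at 20 µM here, with at most 30% in a related deaminase screen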
# Target sequence (P31941 whole entry, looked up): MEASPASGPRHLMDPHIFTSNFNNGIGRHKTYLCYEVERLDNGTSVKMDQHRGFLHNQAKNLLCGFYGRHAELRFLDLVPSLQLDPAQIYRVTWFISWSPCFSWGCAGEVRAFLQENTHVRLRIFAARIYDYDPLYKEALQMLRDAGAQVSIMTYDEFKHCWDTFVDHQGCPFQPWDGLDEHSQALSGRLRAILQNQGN
# NS3 helicase inh – blocks Hepatitis C virus NS3 helicase unwinding; inhibition, % at 10.9 µM; 0.56% of 290,000 active; NS3 helicase DNA unwinding, Cy5 molecular beacon fluorescence;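 active = inhibition above the mean of all tested compounds plus 3 SD, set per campaign, cut at about 35% in these data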
#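 assay system = NS3 helicase fragment of HCV | buffer or medium = MOPS pH 6.5, MgCl2, DTT, Tween20, BSA | timing = 60 min unwinding reaction at 25 °C after ATP addition | signal = Cy5 beacon fluorescence read at start and 1 h | read-out basis = % inhibition of unwinding | control set = low DMSO, high thioflavine S at 110 µM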
# APOBEC3G inh – blocks human APOBEC3G single-stranded DNA deamination; Q9HC16; recombinant A3G, ssDNA deamination FAM/TAMRA fluorescence; inhibition, % at 20 µM; 0.28% of 330,000 active;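 active = inhibition of at least 40% at 20 µM, with no more than 30% in the related APOBEC3A deaminase screen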
# core dimer inh – HCV core protein dimerization inhibition; TR-FRET GST/Flag-core106 dimerization, 1536-well; AID 1899; inhibition, % at 5 µM; 0.33% of 300,000 active;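 active = inhibition above the mean of all tested compounds plus 3 SD, set per screening campaign, cut at about 45% in these data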
#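 Material: GST/Flag-tagged HCV core106 proteins. Incubation: 4 h, 22.5 °C incubation. Read-out basis: inhibition (%) from 671 over 617 nm ratio. Measured by: TR-FRET, excitation 340 nm, emission 617 and 671 nm.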
# PRMT1 FP inh – blocks human protein arginine methyltransferase 1; Q99873; AID 652257; recombinant PRMT1, activity-based probe fluorescence polarization; 1.3% of 370,000 active; inhibition, % at 2.79 µM;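 active = inhibition above about 21% made by adding two undisclosed values, limit read from the data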
# Target sequence (Q99873 whole entry, looked up): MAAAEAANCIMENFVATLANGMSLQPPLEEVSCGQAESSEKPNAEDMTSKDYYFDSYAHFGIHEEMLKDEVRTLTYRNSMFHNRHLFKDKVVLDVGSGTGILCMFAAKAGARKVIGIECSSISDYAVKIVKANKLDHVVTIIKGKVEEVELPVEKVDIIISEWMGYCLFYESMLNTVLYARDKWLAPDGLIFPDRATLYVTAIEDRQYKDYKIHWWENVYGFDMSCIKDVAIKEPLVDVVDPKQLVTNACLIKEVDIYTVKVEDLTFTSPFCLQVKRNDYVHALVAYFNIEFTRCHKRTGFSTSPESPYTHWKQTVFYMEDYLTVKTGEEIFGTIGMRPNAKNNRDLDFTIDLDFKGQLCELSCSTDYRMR
# ABHD5 PLIN5 PPI – blocks binding of human ABHD5 to perilipin-5; Q00G26+Q8WTS1; Split G. princeps luciferase complementation, luminescence, 4 h; inhibition, % at 4 µM; 0.78% of 360,000 active; AID 602281;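 active = inhibition above the mean inhibition across every tested compound plus 3 SD, cut at about 22% in these data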
# A3G conf – confirmation of human APOBEC3G DNA deaminase inhibitors; 72% of 890 active; shares compounds with APOBEC3G inh; recombinant A3G ssDNA deaminase, UDG/FAM-TAMRA fluorescence; inhibition, % at 20 µM; AID 493152;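 active = inhibition reaching a set limit in any replicate at 20 µM, the limit being 80% of the first screen's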
# UDG ctr A3G – E. coli UDG inhibition in APOBEC3G counter-screen. shares compounds with APOBEC3G inh. UDG counterscreen, FAM/TAMRA oligo fluorescence. inhibition, % at 20 µM. 710 tested, under 10 active. AID 504715;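 active = compounds giving 40% or more inhibition at 20 µM in any one of the three replicates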;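 also: inhibitors lower the FAM signal released by uracil excision and alkaline cleavage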
# Hits are given with their value; – = inactive; · = no result shown.
SMILES,A3A deaminase,NS3 helicase inh,APOBEC3G inh,core dimer inh,PRMT1 FP inh,ABHD5 PLIN5 PPI,A3G conf,UDG ctr A3G
C=C(C)C(=O)Nc1cccc(C2=NOC3(C2)C[C@H](C(N)=O)N(C(=O)COc2ccc(Cl)cc2)C3)c1 (some centres undefined),–,·,87.5,–,–,–,91.3,–
Nn1c(C2COc3ccccc3O2)n[nH]c1=S (centres undefined),–,–,60.2,–,–,–,82.7,–
COC(=O)c1cc2nc(-c3ccccc3)cc(C)n2n1,–,–,–,–,–,–,·,·
Cc1ccccc1-c1csc(C(O)c2ccc(F)c(F)c2)n1 (centres undefined),·,·,·,·,–,–,·,·
CN(C)c1ccc(/C=C/C(=O)c2ccc3c(c2)OCO3)cc1,–,·,–,·,–,–,·,·
COc1ccc2oc(=N)c(C(=O)Nc3cccc(C)c3C)cc2c1,–,–,–,–,–,–,·,·
COC(=O)C1=C(COc2ccccc2)NC(=O)NC1c1ccc(Cl)cc1 (centres undefined),–,·,48.1,–,–,·,–,–
Cc1ccn2c(C(=O)c3ccc(Cl)cc3)cnc2c1,–,–,45.6,–,–,–,–,·
CO[C@H]1CN(C)C(=O)c2ccc(NC(=O)C3CCC3)cc2OC[C@H](C)N(Cc2ccc(F)cc2)C[C@@H]1C,·,·,·,·,–,–,·,·
CCCn1c(C2CCCN2c2nc(-c3cccc(Br)c3)cs2)nc2ccccc21 (centres undefined),–,–,–,–,–,–,·,·
Cc1cc(C)n2c(=O)[nH]nc2c1,·,·,·,·,–,–,·,·
COC(=O)c1ccc(N2C(=O)CC(N(C)CCc3ccc(OC)c(OC)c3)C2=O)cc1 (centres undefined),–,–,–,–,–,–,·,·
CCOC(=O)c1cc(-c2ccc(OC)cc2)nn1-c1ccccc1C(=O)O,–,–,63.2,–,–,–,41.3,–
CCCCN1C(=O)C2(NNc3ccccc3O2)c2ccccc21 (centres undefined),–,–,42.9,–,–,–,–,·
O=C(COC(=O)CCCN1C(=O)c2cccc3cccc(c23)C1=O)Nc1cccc(C(F)(F)F)c1,–,–,56.2,–,–,–,–,·
C[C@H](NC(=O)c1ccc(Cl)c(S(=O)(=O)N2CCOCC2)c1)c1nc2ccccc2[nH]1,–,·,–,·,–,–,·,·
S=C(c1ccc(-c2cccc(Cl)c2)o1)N1CCOCC1,–,–,43.3,–,–,–,–,–
Cc1ccccc1N=Cc1cccc(O)c1O,–,–,69.6,–,·,–,50.9,·
O=C(NN=C/C=C/c1ccco1)c1cc(-c2ccc(Cl)cc2)n[nH]1,·,·,·,·,–,·,·,·
CSc1nc(=NC(C)=O)ss1,–,–,50.6,–,–,–,42.8,–
S=c1[nH]nc(NCCCN2CCOCC2)s1,–,–,44.2,–,–,–,46.8,–
O=c1c2ccccc2sn1-c1cc(S(=O)(=O)N2CCOCC2)ccc1N1CCOCC1,–,–,77.2,–,88.4,97.2,76.8,–
Cc1cccc(N=C2NC(=O)/C(=C/c3cccn3C)S2)c1C,–,–,–,–,–,–,·,·
O=S(=O)(c1c(F)cccc1F)N1CCCC2CCCCC21 (centres undefined),–,·,52.5,·,–,–,–,–
COc1ccc(OCc2nnc(SCC(=O)N(C)Cc3ccccc3)n2N)cc1,–,–,47.2,–,21.4,–,41.5,–
SMILES,A3A deaminase,NS3 helicase inh,APOBEC3G inh,core dimer inh,PRMT1 FP inh,ABHD5 PLIN5 PPI,A3G conf,UDG ctr A3G
CC(=O)Nc1ccc(S(=O)(=O)NNC(=O)c2cccc(Cl)c2)cc1,–,–,75.6,–,–,–,–,·
COc1ccccc1NNC(=O)C(O)(c1ccccc1)c1ccccc1,–,–,55.6,–,–,–,–,·
O=C(Cn1cnc2ccccc2c1=O)N1CCCCC1,·,·,·,·,–,·,·,·
O=C([C@H]1O[C@@H](n2ccc(=O)[nH]c2=O)[C@H](O)[C@@H]1O)N1CCSC1,·,·,·,·,–,–,·,·
Cc1ccc(NC(=O)CSc2nc3[nH]ncc3c(=O)[nH]2)cc1,–,–,51.9,–,–,–,–,·
CC(C)(C)C1=Nn2c(nnc2-c2n[nH]c3c2CCC3)SC1,–,–,48.8,–,–,–,71.4,–
COc1ccc(OC)c(S(=O)(=O)N2CCC(C(=O)NCc3ccccn3)CC2)c1,–,–,–,–,–,–,·,·
O=C(NC(=S)NCc1cccnc1)c1cc(Br)ccc1Cl,–,–,–,–,–,–,·,·
CN1CC=C2C(C#N)=C(N)C(C#N)(C#N)C(CCc3ccccc3)C2C1 (centres undefined),–,–,–,–,·,–,·,·
CCC/C=C/c1ccc(CN2C(CC(C)C)C(=O)N(Cc3cn(Cc4ccco4)nn3)CCS2(=O)=O)cc1 (centres undefined),·,·,·,·,–,–,·,·
Fc1ccccc1-n1[nH]nnc1=S,–,–,51.8,–,–,–,15.0,–
S=c1[nH]nc(-c2n[nH]c3c2CCC3)n1N=Cc1ccc(Br)s1,·,·,·,·,–,·,·,·
O=C(Oc1c(Br)cc(C(=S)N2CCOCC2)cc1Br)c1ccc(Cl)cc1,–,–,61.9,–,–,–,20.4,–
CC(=O)/C(=N/Nc1cccc(C)c1)N1CCOCC1,–,–,45.4,–,–,–,–,–
CN(CC1CCCN(CCc2ccc(Cl)cc2)C1)C(=O)C(=O)c1ccco1 (centres undefined),–,–,–,–,–,–,·,·
CC(C)OC(=O)N(C)C[C@@H]1OCc2cn(nn2)CCCC(=O)N([C@H](C)CO)C[C@H]1C,·,·,·,·,–,–,·,·
CCSc1nc2cc(S(=O)(=O)N3CCOCC3)ccc2o1,–,·,62.1,·,–,–,45.1,–
CCn1cc(C(=O)NC2CCCCCC2)c(=O)c2ccc(C)nc21,–,–,–,–,–,–,·,·
CN(C(=O)c1cc(-c2ccc3c(c2)OCO3)on1)c1ccccc1,–,–,–,–,–,–,·,·
CCN(CC)S(=O)(=O)c1ccc(N2CCOCC2)c(NC(=O)c2cc3ccccc3o2)c1,·,·,·,·,–,–,·,·
CCCCCCCCN1C(=O)[C@@H](CC(=O)N2CCCCC2)C[C@@]2(C(=O)OC)C1=C[C@H](C1CCCC1)O[C@@H]2C,·,·,·,·,–,·,·,·
C=CCn1c(-c2ccc3ncccc3c2)n[nH]c1=S,–,–,56.3,–,–,–,59.7,–
CCOC(=O)[C@]12CCC=C1N(CCC1=CCCCC1)C(=O)[C@H](CC(=O)N1CCCCC1)C2,·,·,·,·,–,–,·,·
Cc1cccc(C)c1NC(=O)CN(C)C(=O)CN1C(=O)NC(C)(C)C1=O,–,·,–,·,–,–,·,·
COC(=O)c1ccc2nc(-c3ccc(C)cc3)c(Cc3ccccc3)n2c1,·,·,·,·,–,·,·,·
COC(=O)c1ccc(CNC(=O)c2ccc3c(c2)S(=O)(=O)N=C2CCCCCN23)cc1,–,·,–,·,–,–,·,·
Nc1ccccc1Sc1nc2ccccc2[nH]1,–,–,56.6,–,52.0,–,–,·
OCc1ccccc1SSc1ccccc1CO,–,·,44.3,–,106.0,48.4,50.6,–
